In brackets after ≈: the same amount, converted by molar mass.
Tests used:
[1] = tested on: Mycobacterium tuberculosis; experiment: Antimicrobial activity against Mycobacterium tuberculosis H37Ra by microplate alamar blue assay; assay type: functional, organism-based
Plasmodium falciparum = experiment: Antiplasmodial activity against multidrug-resistant Plasmodium falciparum K1; assay type: functional, organism-based
How it was run: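 Parasites kept in continuous in vitro culture (Trager–Jensen method); activity assessed by a microculture radioisotope technique.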

Candida albicans = experiment: Antifungal activity against Candida albicans by XTT assay; assay type: functional, organism-based
Vero = experiment: Cytotoxicity against african green monkey Vero cells by sulforhodamine B assay; assay type: cell-based; conditions: Chlorocebus sabaeus
How it was run: (§1)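 Cell lines used were KB (human oral epidermoid carcinoma), BC (human breast cancer), NCI-H187 (human small cell lung cancer) and Vero (African green monkey kidney fibroblasts). Cytotoxicity was read colorimetrically by the Skehan method, with ellipticine as the reference substance.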

KB = experiment: Cytotoxicity against human KB cells by sulforhodamine B assay; assay type: functional, cell-based; how it was run: as §1
[2] = Cytotoxicity against human BC1 cells by sulforhodamine B assay; assay type: functional, cell-based; how it was run: as §1
NCI-H187 = experiment: Cytotoxicity against human NCI-H187 cells by sulforhodamine B assay; assay type: functional, cell-based; how it was run: as §1

Compound	MIC [1] [mg/L]	IC50 (Plasmodium falciparum) [mg/L]	IC50 (Candida albicans) [mg/L]	IC50 (Vero) [mg/L]	IC50 (KB) [mg/L]	IC50 [2] [mg/L]	IC50 (NCI-H187) [mg/L]	IC50 [1] [mg/L]
C/C(C=O)=C\CC/C(C)=C/Cc1cc(O)ccc1O [ALLIODORIN]	12.5 (≈ 48 µM)	3.1 (≈ 11.9 µM)	> 20	14.1 (≈ 54.2 µM)	12 (≈ 46.1 µM)	10.3 (≈ 39.6 µM)	2.2 (≈ 8.45 µM)	
NC[C@H]1O[C@H](O[C@H]2[C@H](O)[C@@H](O[C@H]3O[C@H](CO)[C@@H](O)[C@H](N)[C@H]3O)[C@H](N)C[C@@H]2N)[C@H](O)[C@@H](O)[C@@H]1O [KANAMYCIN]								2.5 (≈ 5.16 µM)
C/C1=C/CC/C(C)=C/CC2=C(C1)C(=O)C=CC2=O [GLOBIFERIN]	6.2 (≈ 25.6 µM)	2.1 (≈ 8.67 µM)	> 20	> 50	> 20	> 20	0.5 (≈ 2.06 µM)	
C=C[C@]1(C)Cc2c(OC(=O)c3ccccc3)ccc(OC(=O)c3ccccc3)c2C[C@@H]1C(=C)C	200 (≈ 442 µM)	> 20	> 20	> 50	> 20	> 20	> 20	
C[C@H]1[C@@H](O)O[C@@H]2O[C@@]3(C)CC[C@H]4[C@H](C)CC[C@@H]1[C@@]24OO3 [ARTENIMOL]		0.0012 (≈ 0.00422 µM)						
C=C1CCC[C@@]2(C)CC3=C(C[C@@H]12)C(=O)C=CC3=O [CORDIACHROME B]	12.5 (≈ 51.6 µM)	1.5 (≈ 6.19 µM)	7.7 (≈ 31.8 µM)	1.7 (≈ 7.02 µM)	6 (≈ 24.8 µM)	6.4 (≈ 26.4 µM)	0.4 (≈ 1.65 µM)	
C[C@@H]1[C@H](O)[C@@H](C)/C=C/C=C/C=C/C=C/C=C/C=C/C=C/[C@H](O[C@@H]2O[C@H](C)[C@@H](O)[C@H](N)[C@@H]2O)C[C@@H]2O[C@](O)(C[C@@H](O)C[C@@H](O)[C@H](O)CC[C@@H](O)C[C@@H](O)CC(=O)O[C@H]1C)C[C@H](O)[C@H]2C(=O)O [AMPHOTERICIN B]			0.08 (≈ 0.0866 µM)					
C/C(C=O)=C\CCC1(C)C=Cc2cc(O)ccc2O1 (stereo not drawn) [ELAEAGIN]	12.5 (≈ 48.4 µM)	3.6 (≈ 13.9 µM)	> 20	20 (≈ 77.4 µM)	> 20	> 20	6.1 (≈ 23.6 µM)	
CO[C@H]1/C=C/O[C@@]2(C)Oc3c(C)c(O)c4c(O)c(c(/C=N/N5CCN(C)CC5)c(O)c4c3C2=O)NC(=O)/C(C)=C\C=C\[C@H](C)[C@H](O)[C@@H](C)[C@@H](O)[C@@H](C)[C@H](OC(C)=O)[C@@H]1C [RIFAMPIN]								0.0047 (≈ 0.00571 µM)
C=C[C@@]1(C)CC2=C(C[C@H]1C(=C)C)C(=O)C=CC2=O [Cordiachrome C]	1.5 (≈ 6.19 µM)	0.2 (≈ 0.825 µM)	4.6 (≈ 19 µM)	1.4 (≈ 5.78 µM)	1.5 (≈ 6.19 µM)	1.8 (≈ 7.43 µM)	0.2 (≈ 0.825 µM)	
Cc1c2ccncc2c(C)c2c1[nH]c1ccccc12 [ELLIPTECINE]						0.2 (≈ 0.812 µM)	0.3 (≈ 1.22 µM)	
CC(C)=CCCC1(C)C=Cc2cc(O)ccc2O1 (stereo not drawn) [CORDIACHROMENE A]	12.5 (≈ 51.2 µM)	> 20	11.2 (≈ 45.8 µM)	> 50	> 20	> 20	> 20	
C=C[C@]1(C)Cc2c(OC(C)=O)ccc(OC(C)=O)c2C[C@@H]1C(=C)C	25 (≈ 76.1 µM)	0.4 (≈ 1.22 µM)	> 20	7.3 (≈ 22.2 µM)	8.5 (≈ 25.9 µM)	9.2 (≈ 28 µM)	5.1 (≈ 15.5 µM)	
NNC(=O)c1ccncc1 [ISONIAZID]								0.05 (≈ 0.365 µM)

Reference: ChEMBL document CHEMBL1151953, “Biomimetic transformation and biological activities of Globiferin, a terpenoid benzoquinone from Cordia globifera” (J Nat Prod, 2009)
